# In the library only some 4.2% were active in any assay of this set; here they are far more common.
# SENP1 FRET inh: SENP1 (human) catalytic domain inhibition. recombinant SENP1 catalytic domain, CyPet-SUMO1-YPet FRET cleavage. inhibition, % at 10 µM. 360,000 tested, 0.21% active. AID 624204;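 active = inhibition at least 30% at 10 µM, raw YFP signal under a set limit, fluorescence ratio 0.5 to 1.5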
# Target sequence (Q9P0U3 419-644 limits assumed): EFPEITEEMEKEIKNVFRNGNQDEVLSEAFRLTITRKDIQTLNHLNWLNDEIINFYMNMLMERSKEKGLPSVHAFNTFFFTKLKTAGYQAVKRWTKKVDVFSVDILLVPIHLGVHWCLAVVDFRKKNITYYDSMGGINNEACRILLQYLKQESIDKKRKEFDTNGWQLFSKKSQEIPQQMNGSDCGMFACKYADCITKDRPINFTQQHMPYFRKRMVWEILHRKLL
#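 Controls: no-enzyme wells low, DMSO-plus-enzyme wells high control. Test system: human recombinant His6-tagged SENP1 catalytic domain enzyme. Reagent: SFCypet-SUMO1-SFYpet FRET protein substrate, 25 nM final. Doses: one dose per compound, 10 µM, 0.5% DMSO. Detection: FRET, CFP and YFP emission. Timing: 50 min reaction at room temperature.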
# FXN GAA850 act: frataxin GAA850 promoter activation | activation, % at 6 µM | 360,000 tested, 0.56% active | HEK293 lucGAA850 FXN promoter luciferase reporter, 24 h; percent of 10 µM SAHA response;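 active = activation above the average of all compounds screened plus 3 SD, cutoff fixed separately per campaign, cut at about 7.5% in these data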
# PfM18AAP inh-1: PfM18AAP enzyme inhibition. recombinant PfM18AAP, H-Glu-NHMec fluorogenic cleavage. inhibition, % at 7.35 µM. 290,000 tested, 1.2% active. AID 1822;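 active = inhibition above the campaign mean inhibition over all tested compounds plus 3 SD, cut at about 28% in these data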
# HDAC3 inhib: blocks human histone deacetylase 3. O15379. 320,000 tested, 0.15% active. inhibition, % at 8.3 µM. recombinant HDAC3, fluorogenic peptide/trypsin coupled, fluorescence. AID 2718; in the data active = inhibition above about 26%, passing the limit was not always enough
# Target sequence (O15379 whole entry, looked up): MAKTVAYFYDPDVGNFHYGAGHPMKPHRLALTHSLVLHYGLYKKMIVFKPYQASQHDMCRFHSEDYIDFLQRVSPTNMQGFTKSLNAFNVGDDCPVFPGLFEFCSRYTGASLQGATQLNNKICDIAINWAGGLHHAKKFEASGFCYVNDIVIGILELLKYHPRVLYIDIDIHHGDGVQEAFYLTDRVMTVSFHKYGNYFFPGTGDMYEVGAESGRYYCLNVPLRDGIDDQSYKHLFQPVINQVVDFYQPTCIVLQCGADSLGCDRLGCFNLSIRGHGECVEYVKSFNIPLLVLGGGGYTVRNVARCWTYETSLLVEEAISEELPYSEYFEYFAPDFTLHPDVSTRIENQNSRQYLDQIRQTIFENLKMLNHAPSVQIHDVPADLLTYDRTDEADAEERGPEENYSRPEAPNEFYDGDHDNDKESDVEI
# AHR act: activators of human aryl hydrocarbon receptor. P35869. AHR-responsive luciferase reporter cells, luminescence. activation, % at 5 µM. 320,000 tested, 2.5% active. AID 2796; in the data active = activation above about 47%
# CTSL1 counter-1: counter-screen for PFM18AAP inhibitors: inhibitors of F. hepatica cathepsin L1; 300,000 tested, 0.49% active; recombinant F. hepatica cathepsin L1, Z-Leu-Arg-MCA fluorescence; inhibition, % at 5.96 µM;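 active = inhibition above the mean of all tested compounds plus 3 SD, set per screening campaign, cut at about 17% in these data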
# PfM18AAP inh-2: PfM18AAP inhibition, confirmation; shares compounds with PfM18AAP inh-1; recombinant PfM18AAP, H-Glu-NHMec fluorogenic cleavage; inhibition, % at 7.35 µM; 2,400 tested, 28% active;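 active = mean inhibition over replicate wells above the hit cutoff set for the earlier primary screen, cut at about 29% in these data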
# CTSL1 counter-2: counter-screen for PFM18AAP inhibitors: confirmation of human cathepsin L inhibitors; shares compounds with PfM18AAP inh-1; purified cathepsin L1, Z-Leu-Arg-MCA fluorescence; inhibition, % at 5.96 µM; 2,400 tested, under 10 active; AID 2178;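 active = average inhibition across replicates above the hit cutoff set in the earlier primary screen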
# Hits are given with their value; n = inactive; x = no result given.
SMILES,SENP1 FRET inh,FXN GAA850 act,PfM18AAP inh-1,HDAC3 inhib,AHR act,CTSL1 counter-1,PfM18AAP inh-2,CTSL1 counter-2
CN1CCCCC1(C)C(=O)NCc1cc(Cl)ccc1F (centres undefined),n,n,x,x,x,x,x,x
CN(CC(=O)Nn1cnnc1)S(=O)(=O)c1cc(Cl)ccc1Cl,n,n,44,n,n,n,45,n
CC1CCc2c(sc(NC(=O)CCC(=O)O)c2C(=O)NC2CC2)C1 (centres undefined),n,n,41,n,n,n,n,n
O=C(NNc1nc2c(F)cccc2s1)C1COc2ccccc2O1 (centres undefined),n,n,n,n,n,n,x,x
O=C(O)CCC(=O)Nc1sc2c(c1C(=O)Nc1ccccc1)CCCCC2,n,n,37,n,n,n,n,n
COc1cc(/C=N/Nc2ccc(C(=O)O)cc2)cc(OC)c1OC,n,n,n,n,n,n,x,x
COc1ccc(/C=N/Nc2ccc([N+](=O)[O-])cc2)cc1O,n,n,48,n,n,n,n,n
CN1c2ccccc2C(C)(C)[C@]12C=Cc1cc(O)ccc1O2,n,n,48,n,n,n,n,n
O=C(CSc1nc2ccccc2s1)Nn1cnnc1,n,n,69,n,n,n,57,n
COc1ccccc1Cc1c(-c2ccco2)nc2cc(C)c(Br)c(C)n12,n,x,x,x,x,x,x,x
O=C(NNc1nc2cc3c(cc2s1)OCO3)c1ccccc1,n,n,48,n,61,n,n,n
CCN(C(=O)c1cnc(NC(C)C)cc1C(F)(F)F)c1ccc(Cl)cc1,n,n,n,n,n,n,x,x
COc1ccc(-c2csc(NC(C)c3nc4cc(Cl)c(Cl)cc4n3CCOCCO)n2)cc1 (centres undefined),n,n,x,n,n,n,x,x
O=C(Nc1nc(=O)c2ccccc2s1)c1ccccc1,n,n,43,n,n,n,n,n
O=C(NC1(C(F)(F)F)Oc2ccccc2O1)N1CCCC1,n,n,75,n,n,n,45,n
S=C(c1ccc(Br)cc1)N1CCN(Cc2ccccc2)CC1,n,n,42,n,n,n,n,n
O=C(NN1C(=O)CSC1=S)C(=O)NN1C(=O)CSC1=S,n,n,41,n,n,n,52,n
COC(=O)C1(C(=O)OC)C[C@H](c2ccc(OC)cc2)N(Cc2ccccc2OC)[C@@H]1c1cccs1,n,x,x,x,x,x,x,x
O=C(NCC1CCCO1)NC1(C(F)(F)F)Oc2ccccc2O1 (centres undefined),n,n,37,n,n,n,n,n
O=C(Nc1ccc(-c2nc3ncccc3o2)cc1)c1ccc([N+](=O)[O-])o1,n,n,n,n,n,n,x,x
N#CCC(=O)NN=C1CCCCCCCCCCC1,n,n,54,n,n,n,n,n
CCc1c(-c2cccc(Cl)c2)ncn1Cc1cccc(-c2ccccc2)c1,n,x,x,x,x,x,x,x
COc1ccc(NC(=O)N(C)C[C@H]2Oc3ccc(NS(=O)(=O)c4ccccc4)cc3C(=O)N([C@H](C)CO)C[C@@H]2C)cc1,n,n,x,x,x,x,x,x
NC(=O)c1sc(=S)n(-c2ccc(Br)cc2)c1N,n,n,38,n,n,n,n,n
COc1ccc(-c2n[nH]c(C)c2-c2cc(OC)ccc2O)cc1,n,n,n,n,n,n,x,x
SMILES,SENP1 FRET inh,FXN GAA850 act,PfM18AAP inh-1,HDAC3 inhib,AHR act,CTSL1 counter-1,PfM18AAP inh-2,CTSL1 counter-2
Cc1cc(C)c(S(=O)(=O)Nc2ccc(O)c(Sc3ncn[nH]3)c2)cc1C,n,n,52,n,n,n,n,n
CCC(CC)c1nnc(NC(=O)C2CC(=O)N(CCc3ccc(F)cc3)C2)s1 (centres undefined),n,n,35,n,n,n,n,n
CCCCn1cnc2c(=S)nc(N)[nH]c21,n,n,40,n,n,n,n,n
O=[N+]([O-])c1ccc(N/N=C/c2cn(Cc3ccc(F)cc3)c3ccccc23)nc1,n,n,40,n,n,n,n,n
COc1cccc2cc(C(=O)Nc3ccccc3C)/c(=N/O)oc12,n,n,49,n,n,n,n,n
CSc1ccc(OC2(C)CCN(Cc3ccc4c(c3)OCCO4)C2)cc1 (centres undefined),n,n,x,x,x,x,x,x
COc1ccc(S(=O)(=O)NNc2nc(C)cc(C)n2)cc1[N+](=O)[O-],n,n,62,n,n,n,39,n
O=C(CSc1ncccn1)Nn1cnnc1,n,n,46,n,n,n,44,n
CCC(Oc1ccccc1OC)C(=O)N1CC(=O)Nc2ccccc21 (centres undefined),n,n,n,n,n,n,x,x
CCN1C(=O)/C(=C2/SC(C)=C(C)N2CC)SC1=S,n,n,38,n,n,n,n,n
COc1ccc2[nH]c3c(c2c1)CCN1C(=O)N([C@@H](C)C(=O)NCc2ccco2)C(=O)[C@]31C,n,n,n,n,n,n,x,x
NN1C(=O)/C(=C\c2ccco2)SC1=S,n,n,34,n,n,n,n,n
S=c1nc(-c2ccccc2Cl)[nH][nH]1,n,n,49,n,n,n,n,n
O=S1(=O)CC(N2CCC(c3ccccc3)CC2)CN1Cc1ccc(F)cc1 (centres undefined),n,x,x,x,x,x,x,x
O=C1Nc2ccccc2/C1=C/c1ccc([N+](=O)[O-])cc1,n,n,35,n,n,n,n,n
CCN(CC)c1ccc2nc3c4ccccc4c(=O)cc-3oc2c1,x,x,38,n,x,x,n,n
O=c1[nH]c(CN2CCN(c3ccccc3)CC2)nc2scc(-c3ccccc3)c12,n,n,n,n,n,n,x,x
Cc1cc(C)c(S(=O)(=O)Nc2ccc(O)c(Sc3ncn[nH]3)c2)c(C)c1,n,n,49,n,n,n,n,n
CCN1CC=C2C(C#N)=C(N)C(C#N)(C#N)C(CCc3ccccc3)C2C1 (centres undefined),n,n,n,n,n,n,x,x
Cc1ccc2c(c1)-c1c(ssc1=S)C(C)(C)N2C(=O)c1ccco1,n,n,40,n,n,n,n,n
CC1(C)CC(=O)C/C(=N\NC(=S)NCc2ccccc2)C1,n,n,43,n,n,n,38,n
COc1cc(OC)c2c(c1O)OC(c1ccccc1)CC2=O (centres undefined),n,n,49,n,n,n,n,n
COc1ccc(Cc2c(-c3cccc(Cl)c3)nc3ccc(Cl)cn23)c(C)c1,n,x,x,x,x,x,x,x
Cc1ccc(S(N)(=O)=O)cc1NC(=O)c1ccc2c3c(cccc13)CC2,n,n,n,n,n,n,x,x
CC(C)(C)n1nnnc1C(c1ccccc1)N1CCN(c2c(Cl)cncc2Cl)CC1 (centres undefined),n,x,x,x,x,x,x,x

# Source: PubChem (several laboratories)
